# Bioassay records deposited in PubChem BioAssay by SRMLSC.
# The entries come from a sample that favours hits as a whole.
# Lung fibro prol = blocks proliferation of human lung fibroblasts | LL 47 human lung fibroblast viability, ATP luminescence; hits give low values | viability, % at 10 µM | actives 1.1% (n = 85,000) | AID 719;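 active means viability at or below 50% in the single dose screen; inactive means viability above 50%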;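 further: compound exposure lasted 72 h before the ATP readout; 100% = median luminescence of untreated cell-only wells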
#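 Material: human LL 47 lung fibroblast cells; quantity: 1,150 cells/well; medium: IMEM plus 15% FBS; doses: 0.1% DMSO in all compound wells; timing: overnight attachment after seeding, then 72 h compound exposure at 37 °C; detection: CellTiter-Glo luminescence; measure: % viability of median cell-only signal; controls: cell-only wells, no compound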
# HUVEC inhibit = inhibitors of human endothelial cell proliferation; HUVEC proliferation, CellTiter-Glo luminescence, 72 h; hits give low values; viability, % at 10 µM (by protocol); actives 1.1% (n = 86,000); AID 648;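 active means viability at or below 30%; inactive means viability above 30%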;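 further: 100% = median luminescence of DMSO-only cell control wells on each plate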
# HCT116 bCat-KO = beta-catenin-lacking colon tumor cell growth suppression. HCT116 beta-catenin knockout viability, CellTiter-Glo, 60 h; hits give low values. viability, % at 10 µM. actives 1.5% (n = 140,000);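 active means viability at or under a set limit, the compound median less 4 SD, cut at about 6% in these data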;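 further: 0% = Hyamine 1622 control at 20 µM and 100% = untreated cell control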
# PTEN del growth = growth suppressors of cells with PTEN tumor suppressor deletion | actives 1.2% (n = 140,000) | viability, % at 10 µM | HCT116 PTEN-null viability, CellTiter-Glo, 60 h; hits give low values;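 active means viability at or below a set limit, 4 SD under the median of all tested compounds, cut at about 3.7% in these data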;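 further: PTEN knockout HCT116 line with beta catenin targeted HCT116 as companion control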
# H69AR growth 86K = blocks growth of human H69AR lung tumor cells; H69AR lung tumor viability, ATP luminescence, 72 h; hits give low values; viability, % at 10 µM; actives 6% (n = 85,000); AID 598;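 active means viability at or below 40%; inactive means viability above 40%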;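 further: multidrug resistant small cell line overexpressing MRP-1 efflux transporter; 100% = mean luminescence of untreated control wells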
# Starred values were filed as active, the others as inactive; / = not tested or not shown.
SMILES,Lung fibro prol,HUVEC inhibit,HCT116 bCat-KO,PTEN del growth,H69AR growth 86K
Cc1oc(-c2cccc(Cl)c2)nc1CN1CCC(C(=O)N2CCN(c3ccccn3)CC2)CC1,74.4,35.0,/,/,33.3*
Cc1ccccc1CSc1ccc(-c2ccc3c(c2)OCO3)nn1,/,/,98.8,88.7,/
O=S(=O)(c1ccc2nc(-c3ccccc3)[nH]c2c1)N1CCN(c2ccc(Cl)cc2)CC1,/,/,0.9*,0.8*,/
CCc1ccc(C2NC(=S)NC3=C2C(=O)N(c2ccccc2OC)C(c2ccc(CC)cc2)N3)cc1 (stereo not drawn),/,/,74.7,70.5,/
CCCCN(C(=N)N1CCCCC1)c1nc(C)c([N+](=O)[O-])c(=O)[nH]1,/,/,95.5,97.3,/
Cn1c(=O)n(C/C=C/c2ccccc2)c(=O)c2c1nc1n2CCCN1c1ccc(F)cc1,100.6,62.4,74.5,63.6,107.0
O=c1oc2c3c4c(cc2cc1-c1nc2ccccc2[nH]1)CCCN4CCC3,84.2,56.1,/,/,1.5*
Cc1ccccc1C(=O)c1cccn1CC(=O)NCc1ccco1,96.3,89.3,85.2,91.2,90.1
CCOC(=O)c1ccc(NC2=CC(=O)C(=O)c3ccccc32)cc1,3.9*,5.4*,1.4*,8.2,95.5
CCN(CC)c1ccc(C(=O)Nc2cccc(F)c2)cc1,77.1,46.9,17.5,26.7,25.0*
COc1ccc(CN2CCN(c3cc(C)nc4c5c(C)cc(C)nc5nn34)CC2)cc1F,77.3,69.5,/,/,68.3
CC1(C)Cc2c(sc3[nH]c(=S)n(Cc4ccco4)c(=O)c23)CO1,87.5,80.3,69.1,70.0,29.8*
O=C(CSc1nnc(-c2ccco2)c(-c2ccco2)n1)Nc1ccccc1,94.8,94.9,90.5,95.1,70.6
CCCCc1nc2ccccc2c(=O)n1NC(=O)c1c(O)c2cccc3c2n(c1=O)CCC3,93.3,93.6,/,/,109.4
Oc1ccc(N=C/C=C/c2ccc(Br)cc2)cc1-c1nc2ccccc2s1,/,/,23.0,5.8,/
CCOc1ccc(-c2cc(NC(=O)Cn3ncc4c3-c3ccccc3OC4)on2)cc1OCC,93.9,49.9,82.1,91.2,30.4*
Cc1ccc(Cn2c(=N)n(CC(O)COc3ccccc3)c3ccccc32)cc1 (stereo not drawn),22*,2.7*,0.5*,0.5*,-0.1*
COc1cc(/C=N/NC(=S)Nc2cccc(Cl)c2C)ccc1OCC(=O)N1CC(C)OC(C)C1 (stereo not drawn),/,/,63.6,53.4,/
N#CCCN(C1CCCCC1)S(=O)(=O)CCOc1ccccc1,96.7,100.0,96.7,97.5,87.9
COC(=O)c1ccc(C(=O)OC)c(NC(=O)c2ocnc2C)c1,98.2,98.7,/,/,85.0
O=C(/C=C/c1cccc(C(F)(F)F)c1)Nc1cccc(C(F)(F)F)c1,/,/,3.8*,2.3*,/
Cc1ccc(-n2nc(C)c(NS(=O)(=O)c3ccccc3)c2C)cc1C,100.1,104.1,96.5,103.8,81.1
O=C(O)CCC(C(=O)O)n1c(O)c(C2=c3ccccc3=NC2=O)sc1=S (stereo not drawn),92.8,85.3,94.8,90.9,93.1
COc1cc2c(cc1NC(=O)c1ccncc1)oc1ccccc12,70.9,75.2,82.2,89.2,48.3
Cc1sc(NC(=O)c2sc3nc4c(C)cccc4cc3c2N)c(C#N)c1C,/,/,3.6*,9.1,/
SMILES,Lung fibro prol,HUVEC inhibit,HCT116 bCat-KO,PTEN del growth,H69AR growth 86K
Cc1cc(C)c2nc(NNC(=O)c3ccc(S(=O)(=O)N4CC(C)CC(C)C4)cc3)sc2c1 (stereo not drawn),/,/,9.2,12.4,/
CCN(CC)c1ccc(/C=c2\sc3nnc(-c4ccccc4Cl)n3c2=O)cc1,96.9,94.3,90.7,90.0,97.0
Cc1ccc(S(=O)(=O)/N=C2\C(=O)c3ccccc3C([O-])=C2n2cc[n+](CCC(C)C)c2)cc1,44.2*,4.4*,3.7*,6.0,42.2
COc1ccc(N/N=C(\C=N\O)C(=O)c2ccc(OC)cc2)cc1,53.1,37.9*,19.0,21.6,26.2*
O=c1[nH]c(SCc2nc3ccccc3n2Cc2ccccc2)nc2ccccc12,/,/,2.1*,2.7*,/
O=C(Nc1cccc(-c2nc3ncccc3o2)c1)c1cc2ccccc2o1,108.3,48.6,94.3,76.9,15.6*
CCOC(=O)c1sc(NN=C(C(=O)OC)C(=O)OC)c(C(=O)OCC)c1C,/,/,75.2,54.6,/
Cc1cc(NC(=O)CSc2nc(-c3cccs3)cc(C(F)(F)F)n2)no1,53.0,41.6,21.3,18.3,29.1*
Cc1cc(C)n(-c2nc3sc4c(c3c(=O)[nH]2)CCCC4)n1,51.0,52.7,4.7*,2.6*,27.8*
COc1ccc(Cl)cc1NC(=O)Nc1cccc([N+](=O)[O-])c1C,/,/,3.1*,3.9,/
CCCCCCCC(O)CC(CC1CCCCC1)C(=O)NN (stereo not drawn),/,/,88.7,95.6,/
Nc1nnc(-c2cccnc2)s1,104.5,95.3,91.1,93.8,72.5
COC(=O)c1cccc(NC(=O)CCNC(=O)c2ccc([N+](=O)[O-])cc2)c1,/,/,87.8,94.7,/
CC/C(O)=C1\C(=O)CC(C)(C)CC1=Nc1ccccc1C,/,/,103.9,96.6,/
Cc1ccc2c(c1)C(c1ccc([N+](=O)[O-])cc1)=NNC(c1ccc(Br)cc1)=N2,/,/,3.5*,2.5*,/
CCc1cccc(CC)c1NC(=S)NCC(c1cccnc1)N1CCOCC1 (stereo not drawn),/,/,86.8,82.8,/
Clc1ccc(-c2nnc(COc3ncnc4sccc34)o2)cc1,/,/,90.8,93.1,/
CCCn1c(CNc2ccc(Br)cc2)nc2ccccc21,87.8,97.9,54.5,64.0,97.0
O=Cc1c(C(=O)O)n(CC(=O)O)c2ccccc12,/,/,99.3,90.6,/
COc1cc(C(=O)Nc2nc(-c3cccs3)cs2)cc(OC)c1OC,84.6,76.6,11.1,7.3,13.7*
COc1ccc(-c2cc(CNC(=O)CN(C)Cc3ccccc3)on2)cc1,/,/,99.0,89.3,/
COc1ccc(-c2nc(N)ncc2-c2csc(C)n2)c(O)c1,94.8,105.9,88.3,84.6,93.5
O=C(Nc1nc(NC(=O)c2ccco2)n(-c2ccccc2)n1)c1ccccc1,34.7*,93.0,7.2,10.8,1.4*
COC(=O)c1ccc(-c2ccco2)n1Cc1ccccc1Cl,94.4,99.5,91.3,87.2,74.6
CCN(CC)c1ccc(/C=c2/sc3nnc(-c4ccccc4C)n3c2=O)cc1,87.6,67.9,99.7,102.0,20.3*
SMILES,Lung fibro prol,HUVEC inhibit,HCT116 bCat-KO,PTEN del growth,H69AR growth 86K
O=c1ccc2cc3c([nH]c4ccc(Br)cc43)oc-2c1O,86.8,101.3,97.6,99.8,22.6*
O=C(c1ccccc1)C(CCC(CN1CCOCC1)C(=O)c1ccccc1)CN1CCOCC1 (stereo not drawn),49.6*,36.0,1.9*,1.9*,1.3*
CCOc1ccc2[nH]c(=O)c(CN(Cc3ccco3)Cc3nnnn3Cc3ccccc3)cc2c1,99.2,85.5,72.2,62.2,38.1*
CCOc1cc(OCC)cc(C(=O)Nc2cccc(C(C)=O)c2)c1,/,/,96.4,100.0,/
Cc1cccc(NC(=S)N/N=C2\CC(C)(C)Oc3ccc(O)cc32)c1,/,/,3.9*,3.8*,/
CCOc1ccc(C2C=C(c3ccccc3)Nc3nnnn32)cc1 (stereo not drawn),100.4,58.8,101.0,87.6,32.8*
